In ChEMBL document CHEMBL1144571, “ABP688, a novel selective and high affinity ligand for the labeling of mGlu5 receptors: identification, in vitro pharmacology, pharmacokinetic and biodistribution studies” (Bioorg Med Chem, 2007):
The source made the active and inactive calls.

What was measured:
[1] = target: T1, Metabotropic glutamate receptor 5 (Homo sapiens, UniProt P41594); assay: Displacement of [3H]ABP688 from human mGluR5 receptor expressed in L (tk-) cells; type: cell-based
[2] = target: T2, Metabotropic glutamate receptor 5 (Rattus norvegicus, UniProt P31424); assay: Displacement of [3H]ABP688 from mGluR5 in rat brain membrane; type: cell membranes
[3] = Metabolic stability assessed as intrinsic clearance in human liver microsomes; type: ADME, Microsome
In short: (§1)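 Pooled liver microsomes (male Sprague-Dawley rat; mixed-gender Caucasian human), 0.2 mg protein/mL, incubated with [3H]ABP688 (0.92 µmol/L) for 40 min at 37 °C in 0.1 M sodium phosphate pH 7.4 containing 4 mM UDPGA, 1 mM β-NADPH and 5 mM MgCl2. Parent depletion tracked by on-line radio-HPLC; intrinsic clearance from parent kinetics.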

[4] = target: T2, Metabotropic glutamate receptor 5; assay: Binding affinity at mGluR5 in rat brain membrane; type: cell membranes
In short: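 Rat whole-brain membranes in Na-HEPES buffer (110 mM NaCl, 1.2 mM MgCl2, 5 mM KCl, 2.5 mM CaCl2), pH 8.0. Competition against fixed 1.5 nM [3H]ABP688, equilibrated 60 min at 37 °C, then filtered on glass-fibre and counted by liquid scintillation, in triplicate. Ki derived by Cheng–Prusoff from non-linear curve fits.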

[5] = Protein binding in rat plasma as percentage unbound; type: ADME, cell-free
In short: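 Rat or human plasma spiked with [3H]ABP688 (50–500,000 pg/mL) and ultrafiltered at 37 °C through a 30 kDa cut-off device. Radioactivity in ultrafiltrate (Cu) and in sample before filtration (Cp) counted by liquid scintillation; fu (%) = Cu/Cp·100.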

[6] = Metabolic stability assessed as intrinsic clearance in Sprague-Dawley rat liver microsomes; type: ADME, Microsome; in short: as §1
[7] = Ratio of drug levels in brain to plasma in Wistar rat at 4 ug/kg, iv; type: ADME, organism-based; settings: brain and plasma, 0.004 mg/kg
In short: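 Male Wistar rats (220–250 g) given 4 µg/kg [³H]ABP688 iv into the surgically exposed femoral vein under slight isoflurane anaesthesia, in EtOH/glucose 5% (1:99 v/v) at 1 mL/kg. Groups of n = 3 per sampling time over about 2.5 h. Plasma and brain were taken. Total radioactivity was read by liquid scintillation, and parent compound by LC-RID with unlabelled internal standard. Values are means ± SD.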

[8] = Volume of distribution in Wistar rat at 4 ug/kg, iv; type: ADME, organism-based; settings: in vivo, 0.004 mg/kg, read-out: Vss
In short: (§2)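 Male Wistar rats (220–250 g) given 4 µg/kg [3H]ABP688 in EtOH/5% glucose (1:99), 1 mL/kg, into the exposed femoral vein under light isoflurane. n = 3 per time point; plasma and tissues collected, total radioactivity by scintillation, parent by LC-radiodetection with unlabeled internal standard. Bi-exponential compartmental PK analysis.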

Brain [9] = assay: Drug uptake in Wistar rat brain at 4 µg/kg, iv; settings: in vivo
Plasma [10] = assay: Drug distribution in human plasma; type: ADME, cell-free
In short: (§3)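 Fresh heparinized rat or human blood spiked with [3H]ABP688 (5–500,000 pg/mL) at 37 °C. Plasma separated by centrifugation (1500g, 10 min, 37 °C), total radioactivity counted in plasma and blood, hematocrit measured (n = 3). Plasma fraction fP (%) = (Cp/Cb)·(1−H)·100.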

Rattus norvegicus = assay: Drug uptake in Wistar rat at 4 ug/kg, iv; type: ADME, organism-based; settings: in vivo, 0.004 mg/kg; in short: as §2
Plasma [11] = assay: Drug distribution in rat plasma; type: ADME, cell-free; in short: as §3
Brain [12] = assay: Drug level in Wistar rat brain at 4 ug/kg, iv after 5 mins; type: ADME, organism-based; settings: in vivo, 0.004 mg/kg; in short: as §2
[13] = target: T1, Metabotropic glutamate receptor 5; assay: Activity at human recombinant mGluR5 expressed in L(tk-) cells assessed as inhibition of quisqualate-induced phosphoinositol accumulation; type: functional, cell-based
[14] = target: Metabotropic glutamate receptor 1 (Homo sapiens) (UniProt Q13255); assay: Activity at human recombinant mGluR1 expressed in L(tk-) cells assessed as basal phosphoinositol level
[15] = target: T1, Metabotropic glutamate receptor 5; assay: Activity at human recombinant mGluR5 expressed in L(tk-) cells assessed as inhibition of glutamate-induced calcium release; type: functional, cell-based
[16] = target: T1, Metabotropic glutamate receptor 5; assay: Displacement of [3H]M-MPEP from human mGluR5 receptor expressed in L (tk-) cells; type: cell-based
In short: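 Membranes from L(tk-) cells expressing recombinant human mGluR5, incubated with 2 nM [3H]-M-MPEP over a range of competitor concentrations. Non-specific binding was taken with 1 µM unlabeled M-MPEP. Readout is percent specific binding.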

[17] = target: Metabotropic glutamate receptor 1 (Homo sapiens) (UniProt Q13255); assay: Activity at human recombinant mGluR1 expressed in L(tk-) cells assessed as inhibition of quisqualate-induced phosphoinositol accumulation at 10 uM; type: functional, cell-based
In short: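 Inhibition of quisqualate (40 µM)-stimulated PI accumulation in hmGluR1-expressing cells cultured in glutamate-free DMEM (2 mM L-glutamine, proline, 10% dialyzed FCS, geneticin). Percent control ± SD, n = 3 independent determinations, each in triplicate.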

T1 sequence (P41594 whole entry): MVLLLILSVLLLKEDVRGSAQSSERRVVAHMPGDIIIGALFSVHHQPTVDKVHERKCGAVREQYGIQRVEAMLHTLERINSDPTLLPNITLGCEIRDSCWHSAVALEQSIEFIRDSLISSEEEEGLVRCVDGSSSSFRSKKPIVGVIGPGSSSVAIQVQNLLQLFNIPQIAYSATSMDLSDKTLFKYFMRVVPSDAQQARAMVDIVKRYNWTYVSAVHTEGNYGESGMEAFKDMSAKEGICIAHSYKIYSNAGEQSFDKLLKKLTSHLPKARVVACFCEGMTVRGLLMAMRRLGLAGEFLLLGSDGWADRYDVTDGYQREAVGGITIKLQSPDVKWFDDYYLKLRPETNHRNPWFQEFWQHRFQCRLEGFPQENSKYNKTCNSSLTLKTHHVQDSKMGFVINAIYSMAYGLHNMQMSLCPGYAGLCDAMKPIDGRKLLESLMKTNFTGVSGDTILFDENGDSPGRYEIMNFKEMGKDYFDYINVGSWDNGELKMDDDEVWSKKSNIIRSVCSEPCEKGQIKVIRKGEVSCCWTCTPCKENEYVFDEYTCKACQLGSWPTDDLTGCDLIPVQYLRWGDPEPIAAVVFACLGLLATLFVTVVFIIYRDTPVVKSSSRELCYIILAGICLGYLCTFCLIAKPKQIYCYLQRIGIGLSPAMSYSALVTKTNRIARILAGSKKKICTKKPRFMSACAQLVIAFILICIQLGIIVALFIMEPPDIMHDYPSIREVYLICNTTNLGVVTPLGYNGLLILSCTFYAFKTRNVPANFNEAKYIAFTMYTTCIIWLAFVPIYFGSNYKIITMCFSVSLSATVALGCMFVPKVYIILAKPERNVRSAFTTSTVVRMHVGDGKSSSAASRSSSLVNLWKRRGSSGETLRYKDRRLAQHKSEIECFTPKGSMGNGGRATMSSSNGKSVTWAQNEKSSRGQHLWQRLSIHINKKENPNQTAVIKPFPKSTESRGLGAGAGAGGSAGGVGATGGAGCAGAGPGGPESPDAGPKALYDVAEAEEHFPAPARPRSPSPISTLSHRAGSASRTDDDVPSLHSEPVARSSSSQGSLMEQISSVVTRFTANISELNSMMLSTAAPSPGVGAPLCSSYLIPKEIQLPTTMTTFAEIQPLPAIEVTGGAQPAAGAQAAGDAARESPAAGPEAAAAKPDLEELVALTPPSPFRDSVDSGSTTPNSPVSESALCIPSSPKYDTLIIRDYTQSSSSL
T2 sequence (P31424 whole entry): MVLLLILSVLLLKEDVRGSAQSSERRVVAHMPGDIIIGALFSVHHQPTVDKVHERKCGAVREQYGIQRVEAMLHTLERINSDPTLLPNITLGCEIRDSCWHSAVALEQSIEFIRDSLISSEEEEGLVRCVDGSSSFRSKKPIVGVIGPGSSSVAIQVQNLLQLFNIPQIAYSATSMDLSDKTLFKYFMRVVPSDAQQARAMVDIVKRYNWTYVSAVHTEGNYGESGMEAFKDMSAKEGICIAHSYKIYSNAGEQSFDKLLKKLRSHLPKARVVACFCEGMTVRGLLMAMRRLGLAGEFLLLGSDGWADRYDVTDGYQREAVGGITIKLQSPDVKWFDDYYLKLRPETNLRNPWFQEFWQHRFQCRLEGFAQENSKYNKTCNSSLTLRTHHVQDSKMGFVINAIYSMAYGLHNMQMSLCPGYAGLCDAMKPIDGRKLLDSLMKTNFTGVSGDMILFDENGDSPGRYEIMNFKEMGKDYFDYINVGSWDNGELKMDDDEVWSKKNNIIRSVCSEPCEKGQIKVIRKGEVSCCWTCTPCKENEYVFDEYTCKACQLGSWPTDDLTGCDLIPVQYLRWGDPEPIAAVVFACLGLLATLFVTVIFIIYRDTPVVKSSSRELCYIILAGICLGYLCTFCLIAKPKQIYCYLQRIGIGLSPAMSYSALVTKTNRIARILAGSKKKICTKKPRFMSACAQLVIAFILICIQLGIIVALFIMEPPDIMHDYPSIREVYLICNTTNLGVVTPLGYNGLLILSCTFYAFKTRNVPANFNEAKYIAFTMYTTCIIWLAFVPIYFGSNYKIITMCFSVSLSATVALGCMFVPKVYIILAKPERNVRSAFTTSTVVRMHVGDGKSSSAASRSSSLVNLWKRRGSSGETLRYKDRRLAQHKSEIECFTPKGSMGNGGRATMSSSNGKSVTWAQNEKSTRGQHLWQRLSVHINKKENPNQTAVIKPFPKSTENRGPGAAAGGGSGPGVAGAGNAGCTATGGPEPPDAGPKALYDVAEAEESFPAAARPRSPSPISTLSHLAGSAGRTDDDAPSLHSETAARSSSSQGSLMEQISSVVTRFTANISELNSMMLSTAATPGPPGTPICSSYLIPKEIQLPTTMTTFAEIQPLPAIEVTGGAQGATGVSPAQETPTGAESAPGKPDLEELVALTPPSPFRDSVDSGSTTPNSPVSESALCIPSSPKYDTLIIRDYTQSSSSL
Sequence of Metabotropic glutamate receptor 1 (Homo sapiens) (Q13255 19-1194 limits assumed): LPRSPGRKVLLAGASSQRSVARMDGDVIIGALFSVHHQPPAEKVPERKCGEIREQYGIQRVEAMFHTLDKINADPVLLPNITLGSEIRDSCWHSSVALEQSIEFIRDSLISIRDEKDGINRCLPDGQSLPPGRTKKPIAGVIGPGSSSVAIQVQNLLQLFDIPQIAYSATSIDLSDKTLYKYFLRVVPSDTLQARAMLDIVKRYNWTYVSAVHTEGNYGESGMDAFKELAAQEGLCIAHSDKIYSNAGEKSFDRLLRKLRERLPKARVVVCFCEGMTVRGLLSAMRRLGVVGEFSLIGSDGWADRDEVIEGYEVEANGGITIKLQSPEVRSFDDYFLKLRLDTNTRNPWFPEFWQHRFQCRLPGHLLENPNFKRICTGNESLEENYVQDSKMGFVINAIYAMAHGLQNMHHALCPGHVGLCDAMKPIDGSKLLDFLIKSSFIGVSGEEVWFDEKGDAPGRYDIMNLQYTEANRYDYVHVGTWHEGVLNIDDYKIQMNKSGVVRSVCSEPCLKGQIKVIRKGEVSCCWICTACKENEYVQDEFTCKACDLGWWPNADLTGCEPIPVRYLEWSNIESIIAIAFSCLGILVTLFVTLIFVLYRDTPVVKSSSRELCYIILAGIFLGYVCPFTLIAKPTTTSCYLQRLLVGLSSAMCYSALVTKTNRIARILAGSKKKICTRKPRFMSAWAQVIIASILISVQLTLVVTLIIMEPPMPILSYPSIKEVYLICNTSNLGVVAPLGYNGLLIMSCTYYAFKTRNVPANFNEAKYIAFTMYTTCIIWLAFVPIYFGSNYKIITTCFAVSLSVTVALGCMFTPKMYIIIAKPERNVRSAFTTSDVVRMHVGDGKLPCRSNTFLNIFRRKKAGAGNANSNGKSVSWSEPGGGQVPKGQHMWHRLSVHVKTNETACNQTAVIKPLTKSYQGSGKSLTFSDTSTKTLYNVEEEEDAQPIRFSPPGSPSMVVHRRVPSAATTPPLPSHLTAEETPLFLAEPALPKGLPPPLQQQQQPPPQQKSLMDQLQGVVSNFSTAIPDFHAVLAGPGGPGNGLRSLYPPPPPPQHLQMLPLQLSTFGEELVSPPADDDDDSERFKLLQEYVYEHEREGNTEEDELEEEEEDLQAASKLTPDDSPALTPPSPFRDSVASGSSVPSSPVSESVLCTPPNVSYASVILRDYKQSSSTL

CCOC(=O)[C@]12CC1/C(=N\O)c1ccccc1O2 (some centres not stated) [CPCCOET]
Ki [1]: > 100000 nM
Ki [2]: > 10000 nM

COc1cccc(C#Cc2cccc(C)n2)c1 [M-MPEP]
Ki [2]: 11 nM

[3H]C([3H])([3H])O/N=C1/C=C(C#Cc2cccc(C)n2)CCC1
microsomal CLint [3]: 150 µL/min/mg
Kd [4]: 2.3 nM
fraction unbound [5]: 0.068
microsomal CLint [6]: 150 µL/min/mg
Kp [7]: 20
Vd [8]: 11 L/kg
Drug uptake (Brain [9]): 0.8 %ID
Activity (Plasma [10]): 92%
Drug uptake (Rattus norvegicus): 21 %ID
Activity (Plasma [11]): 76%
Activity (Brain [12]): 21 pmol/g

CO/N=C1/C=C(C#Cc2cccc(C)n2)CCC1
Ki [1]: 1.7 nM
IC50 [13]: 2.4 nM
Ki [2]: 1.8 nM
Activity [14]: inactive
IC50 [15]: 2.3 nM
IC50 [16]: 7 nM
Ki [16]: 3.5 nM
Activity [17]: inactive
